Data on six compounds can be found in ChEMBL document CHEMBL1143704, “Cyathusals A, B, and C, antioxidants from the fermented mushroom Cyathus stercoreus” (J Nat Prod, 2007).

Test [1] is described as follows: Antioxidant activity assessed as ABTS radical scavenging activity after 7 mins.
The subject of test [2] is Radical scavenging activity. The experiment in a line: Antioxidant activity assessed as DPPH radical scavenging activity after 30 mins. It is filed as functional. An outline of the steps: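 10 µL DMSO sample dilutions (DMSO alone as control) added to 190 µL of 1.5 × 10^-4 M ethanolic DPPH radical. Incubated 30 min at 25 °C, then A517 read at steady state. % scavenged = (1 − Atest/Acontrol) × 100. EC50 is the concentration scavenging 50% of the DPPH radical.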
For orientation: DPPH is a stable violet radical that fades when it is reduced.

As to `COc1ccc(O)c(C(C)(C)C)c1.COc1ccc(O)cc1C(C)(C)C` [BUTYLATED HYDROXYANISOLE], the EC50 worked out at 11.7 µM in test [1] and 97.1 µM in test [2].

For the compound `C/C=C/c1cc2c(c(=O)o1)-c1c(O)c(O)c(OC)c(C=O)c1CO2` [CYATHUSAL A], the EC50 in test [1] is 7.86 µM; in test [2], 41.6 µM.

As for `C/C=C/c1cc2c(c(=O)o1)-c1c(O)c(O)c(OC)c(C=O)c1C(O)O2` (configuration not stated) [CYATHUSAL B], the results for the concentration for a half-maximal effect (EC50) in test [1] and in test [2] were 11.1 µM and 46 µM, respectively.

On to `C/C=C/c1cc2c(c(=O)o1)-c1c(O)c(O)c(OC)c(C=O)c1C(OC(C)C)O2` (configuration not stated) [CYATHUSAL C], for which the EC50 in test [1] stood at 9.1 µM; in test [2], 26.6 µM.

For `C/C=C/c1cc2c(c(=O)o1)-c1c(O)c(O)c(OC)c(C=O)c1C(OC)O2` (configuration not stated) [PULVINATAL], the EC50 in test [1] is 8.36 µM; in test [2], 28.6 µM.

Take `Cc1c(C)c2c(c(C)c1O)CCC(C)(C(=O)O)O2` (configuration not stated) [TROLOX]: the EC50 in test [1] turned out to be 14.5 µM; in test [2], 37.6 µM.

What is called EC50 is the concentration at which the effect is half-maximal.
